Where “and” joins values, the source holds several entries; their conditions need not be identical. Equal values may be shown once. Calls of active or inactive are those of the source. No cut-off for these calls is given here.
Key:
Nucleic Acid = test: Difference between log K of (AT) and log K of (GC) DNA binding; format: nucleic-acid assay
Calf thymus DNA [1] = test: DNA dissociation constant was determined from calf thymus; format: functional; settings: Bos taurus
How it was run: (§1)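 Stopped-flow SDS-sequestration assay. Sonicated calf thymus DNA (400 µM base pairs) and 20 µM drug in 0.1 SHE buffer (2 mM HEPES, 10 µM EDTA, 99.4 mM NaCl, pH 7.0) were mixed 1:1 with 20 mM SDS at 20 °C. Absorbance decay was deconvoluted into exponential time constants by curve stripping. At least six runs were averaged; ratios were taken between time constants.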

Calf thymus DNA [2] = test: DNA dissociation constant from calf thymus; format: functional; settings: Bos taurus; how it was run: as §1
Calf thymus DNA [3] = test: Ratio T2/T1 of DNA dissociation constant from calf thymus; format: functional; settings: Bos taurus; how it was run: as §1
Calf thymus DNA [4] = test: Ratio T3/T2 of DNA dissociation constant from calf thymus; format: functional; settings: Bos taurus; how it was run: as §1
P388 [5] = test: Percentage increase in life span treated animals over those of controls injected with P388 leukemia cells; NA means no activity (ILS <20%) at all dose levels; format: functional; settings: Mus musculus
Calf thymus DNA [6] = test: Logarithm of association constant for binding to DNA by ethidium displacement; format: nucleic-acid assay; settings: Bos taurus
P388 [7] = test: Compound administered intraperitoneally was evaluated for optimal dose (OD) given per day after inoculation of 10e 6 P388 leukemia cells for highest nontoxic dose; format: functional, Mus musculus
P388 [8] = test: Percentage increase in life span treated animals over those of controls injected with P388 leukemia cells; Na means no activity (ILS<20%) at all dose levels; format: functional; settings: Mus musculus
[9] = tested on: L1210 (mouse leukemia cells); test: Ability to inhibit growth of mouse leukemia L1210 cells
P388 [10] = test: Percentage increase in life span treated animals over those of controls injected with P388 leukemia cells;NA means no activity (ILS<20%) at all dose levels; format: functional; settings: Mus musculus
Calf thymus DNA [11] = test: Ratio T4/T3 of DNA dissociation constant from calf thymus; format: functional; settings: Bos taurus; how it was run: as §1
Calf thymus DNA [12] = test: Dissociation constant of poly(dG-dC)DNA in calf thymus; format: functional; settings: Bos taurus
L1210 = test: Evaluated for concentration which when added to cultures of L1210 leukemia cells for a period of 70 hr reduces cell numbers of 50% of control cultures; format: functional, cell-based; settings: Mus musculus, L1210, 70 h
Calf thymus DNA [13] = test: Dissociation constant of poly(dG-dC)DNA binding in calf thymus; format: functional; settings: Bos taurus
Calf thymus DNA [14] = test: Ratio T2/T1 of DNA dissociation constant of poly(dG-dC) from calf thymus; format: functional; settings: Bos taurus
Calf thymus DNA [15] = test: Ratio T3/T2 of DNA dissociation constant of poly(dG-dC) from calf thymus; format: functional; settings: Bos taurus
Calf thymus DNA [16] = test: Ratio of DNA dissociation constant from calf thymus; format: functional; settings: Bos taurus; how it was run: as §1
P388 [17] = test: Percentage increase in life span treated animals over those of controls injected with P388 leukemia cells; format: functional, Mus musculus
P388 [18] = test: Percentage increase in life span treated animals over those of controls injected with P388 leukemia cells; NA means no activity (ILS<20%) at all dose levels; format: functional; settings: Mus musculus

SMILES	Log K delta (Nucleic Acid)	Time constant T2 (Calf thymus DNA [1]) [ms]	Time constant T1 (Calf thymus DNA [2]) [ms]	Time constant T3 (Calf thymus DNA [2]) [ms]	Ratio (Calf thymus DNA [3])	Ratio (Calf thymus DNA [4])	Log K (Calf thymus DNA [6])	OD (P388 [7]) [mg/kg]	Ratio (Calf thymus DNA [11])	Time constant T4 (Calf thymus DNA [2]) [ms]	ILS (P388 [17])	further results
COc1ccc2c(N)c3ccccc3nc2c1C(=O)NCCN(C)C	-0.09	20	7	87	2.9	4.4	7.21 and 7.12	–	–	–	–	ILS (P388 [5]): inactive
CN(C)CCNS(=O)(=O)c1cccc2c(N)c3ccccc3nc12	–	21	5	–	4.2	–	–	65	–	–	–	ILS (P388 [8]): inactive; IC50 [9]: 13000 nM
CN(C)CCCCCCNC(=O)c1cccc2c(N)c3ccccc3nc12	-0.01	19	4	80	4.8	4.2	7.41 and 7.4	–	–	–	–	–
Nc1c2ccccc2nc2c(C(=O)NCCN3CCOCC3)cccc12	0.29	40	4	135	10	3.3	7.29 and 7.58	30	4.4	590	–	ILS (P388 [10]): inactive
CN(C)CCCCNC(=O)c1cccc2c(N)c3ccccc3nc12	-0.06	16	4	52	4	3.3	7.49 and 7.43	–	–	–	–	Time constant T2 (Calf thymus DNA [12]): 26 ms; Time constant T3 (Calf thymus DNA [12]): 86 ms; IC50 (L1210): 430 nM; Time constant T1 (Calf thymus DNA [13]): 4 ms; Ratio (Calf thymus DNA [14]): 6.5; Ratio (Calf thymus DNA [15]): 3.3
Nc1c2ccccc2nc2c(C(=O)NCCNCCO)cccc12	0.39	17	5	49	–	–	7.34 and 7.73	20	–	214	73	Ratio (Calf thymus DNA [16]): 3.4 and 2.9 and 4.4
CN(C)CCCNC(=O)c1cccc2c(N)c3ccccc3nc12	0.09	15	4	44	3.8	2.9	7.51 and 7.6	50	–	–	–	ILS (P388 [18]): inactive
COc1ccc2c(N)c3cccc(C(=O)NCCN(C)C)c3nc2c1	0.38	83	26	271	3.2	3.3	7.33 and 7.71	–	3.7	1000	–	ILS (P388 [5]): inactive
COc1cc(C(=O)NCCN(C)C)c2nc3ccccc3c(N)c2c1	0.76	79	20	311	4	3.9	–	–	6.6	2050	72	–
COc1ccc(C(=O)NCCN(C)C)c2nc3ccccc3c(N)c12	0.21	102	22	355	4.6	3.5	7.31 and 7.52	–	6.4	2270	27	IC50 (L1210): 0.6 nM
COc1cccc2c(N)c3cccc(C(=O)NCCN(C)C)c3nc12	0.21	69	17	299	4.1	4.3	7.62 and 7.83	–	3.6	1080	81	–
COc1cccc2nc3c(C(=O)NCCN(C)C)cccc3c(N)c12	-0.18	30	6	168	5	5.6	7.68 and 7.55	–	–	–	–	ILS (P388 [5]): inactive
Nc1c2ccccc2nc2ccccc12 [AMINACRINE]	0.07	15	2.5	–	6.3	–	6.08 and 6.11	20	–	–	–	IC50 (L1210): 2600 nM
COc1ccc2nc3c(C(=O)NCCN(C)C)cccc3c(N)c2c1	0.02	25	9	64	2.8	2.6	7.64 and 7.66	–	5.2	330	–	ILS (P388 [5]): inactive
CCN(CC)CCNC(=O)c1cccc2c(N)c3ccccc3nc12	0.33	13	3	51	4.3	3.9	7.26 and 7.59	5.9	5.5	280	70	–
CN(C)CCNC(=O)c1ccc2nc3ccccc3c(N)c2c1	0.47	27	10	90	2.7	3.37	7.08 and 7.55	12.5	–	–	–	ILS (P388 [18]): inactive
CN(C)CCNC(=O)c1ccc2c(N)c3ccccc3nc2c1	0.48	27	6	98	4.5	3.6	7.18 and 7.66	250	–	–	–	ILS (P388 [18]): inactive
CN(C)CCN(C)C(=O)c1cccc2c(N)c3ccccc3nc12	0	11	2	–	5.5	–	6.37	30	–	–	–	IC50 (L1210): 5300 nM; ILS (P388 [5]): inactive
CN(C)CCNC(=O)c1cccc2c(N)c3ccccc3nc12	–	–	–	–	–	–	–	–	–	–	98	–
CN(C)CCCCCNC(=O)c1cccc2c(N)c3ccccc3nc12	0	16	4	58	4	3.6	7.45	–	–	–	–	–
